Laboratory results as given in ChEMBL document CHEMBL1126988, “Quinolone antibacterials containing the new 7-[3-(1-aminoethyl)-1- pyrrolidinyl] side chain: the effects of the 1-aminoethyl moiety and its stereochemical configurations on potency and in vivo efficacy” (J Med Chem, 1993).
Values after ≈ are worked out from the molar mass of the structure shown.

How the values were obtained:
Staphylococcus aureus [1] = assay: Minimum inhibitory concentration was evaluated in vitro against Staphylococcus aureus H 228; assay type: functional
In short: (§1)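 Standard microtitration broth assay against a panel of 10 Gram-positive and Gram-negative organisms. MIC read in µg/mL and averaged over multiple experiments.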

Streptococcus pyogenes [2] = assay: Minimum inhibitory concentration was evaluated in vitro against Streptococcus pyogenes C 203; assay type: functional; in short: as §1
Streptococcus pyogenes [3] = assay: Compounds were evaluated in vivo for antibacterial activity for mouse protection against Streptococcus pyogenes C 203 after oral administration; assay type: functional; conditions: for ED50: Streptococcus pyogenes, C 203, po, read-out: PD50
[4] = Clonogenic cytotoxicity against hamster V-79 cells; assay type: functional, Cricetulus griseus, V79
In short: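 Chinese hamster V-79 cells grown overnight, then drug-treated for 3 h at 37 °C. Medium is replaced with fresh medium and cells are incubated 5 days to allow colony formation. IC50 (µg/mL) is the concentration inhibiting colony formation by 50% relative to control.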

Escherichia coli [5] = assay: Antibacterial activity in vitro against Escherichia coli Vogel; assay type: functional; in short: as §1
Escherichia coli [6] = assay: Antibacterial activity against Escherichia coli Vogel after oral administration in mouse; assay type: functional; conditions: for ED50: Escherichia coli, po, read-out: PD50
Streptococcus pneumoniae = assay: Minimum inhibitory concentration was evaluated in vitro against Streptococcus pneumoniae SV-1; assay type: functional; in short: as §1
Providencia rettgeri = assay: Minimum inhibitory concentration was evaluated in vitro against Providencia rettgeri M1771; assay type: functional; in short: as §1
Klebsiella pneumoniae = assay: Minimum inhibitory concentration was evaluated in vitro against Klebsiella pneumoniae MGH2; assay type: functional; in short: as §1
Streptococcus pyogenes [7] = assay: Antibacterial activity measured as mouse protection against Streptococcus pyogenes C 203 after subcutaneous administration; assay type: functional; conditions: for ED50: Streptococcus pyogenes, C 203, sc, read-out: PD50
Escherichia coli [8] = assay: Antibacterial activity against Escherichia coli Vogel after subcutaneous administration in mouse; assay type: functional; conditions: Escherichia coli, sc; read-out: PD50
Staphylococcus aureus [9] = assay: Minimum inhibitory concentration was evaluated in vitro against Staphylococcus aureus UC 76; assay type: functional; in short: as §1
Enterococcus faecalis = assay: Minimum inhibitory concentration was evaluated in vitro against Enterococcus faecalis MGH-2; assay type: functional; in short: as §1
Enterobacter cloacae = assay: Minimum inhibitory concentration in vitro against Enterobacter cloacae MA 2646; assay type: functional
Mus musculus = species on record: Mus musculus; assay: Compounds were evaluated for phototoxicity no-effect dose in mouse; assay type: functional
In short: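 Depilated female CD-1 mice, five per dose plus controls. Animals are dosed orally and then exposed daily to UV-A (320–400 nm) for 3 h, for up to 4 days or until a definite positive response. Redness or erythema relative to controls, read 24 h after irradiation, counts as positive. Reported as the highest dose with no effect (mg/kg).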

Pseudomonas aeruginosa = assay: Minimum inhibitory concentration was evaluated in vitro against Pseudomonas aeruginosa UI-18; assay type: functional; in short: as §1
[10] = Staphylococcus aureus, read-out: MIC
[11] = Streptococcus pyogenes, read-out: MIC
[12] = Escherichia coli, read-out: MIC
[13] = Streptococcus pneumoniae, read-out: MIC
[14] = Providencia rettgeri, read-out: MIC
[15] = Klebsiella pneumoniae, read-out: MIC
[16] = Enterococcus faecalis, read-out: MIC
[17] = Enterobacter cloacae, read-out: MIC
[18] = Pseudomonas aeruginosa, read-out: MIC

| SMILES | MIC (Streptococcus pyogenes [2]) [µg/mL] | PD50 (Streptococcus pyogenes [3]) [mg/kg] | Cytotoxicity [4] [µg/mL] | ED50 (Escherichia coli [6]) [mg/kg] | MIC (Streptococcus pneumoniae) [µg/mL] | PD50 (Streptococcus pyogenes [7]) [mg/kg] | ED50 (Escherichia coli [8]) [mg/kg] | Dose (Mus musculus) [mg/kg] | MIC (Staphylococcus aureus [1]; [10]) [µg/mL] | MIC (Streptococcus pyogenes [2]; [11]) [µg/mL] | ED50 (Streptococcus pyogenes [3]) [mg/kg] | MIC (Escherichia coli [5]; [12]) [µg/mL] | MIC (Streptococcus pneumoniae; [13]) [µg/mL] | MIC (Providencia rettgeri; [14]) [µg/mL] | MIC (Klebsiella pneumoniae; [15]) [µg/mL] | ED50 (Streptococcus pyogenes [7]) [mg/kg] | MIC (Staphylococcus aureus [9]; [10]) [µg/mL] | MIC (Enterococcus faecalis; [16]) [µg/mL] | MIC (Enterobacter cloacae; [17]) [µg/mL] | MIC (Pseudomonas aeruginosa; [18]) [µg/mL] | also measured |
| --- | --- | --- | --- | --- | --- | --- | --- | --- | --- | --- | --- | --- | --- | --- | --- | --- | --- | --- | --- | --- | --- |
| CN[C@H](C)[C@H]1CCN(c2c(F)c(N)c3c(=O)c(C(=O)O)cn(C4CC4)c3c2F)C1 (mixture of isomers) | 0.003 | 0.6 | 17 | 3 | 0.003 | 0.3 | 0.4 | <30 |  |  |  |  |  |  |  |  |  |  |  |  | MIC (Staphylococcus aureus [1]): 0.003 µg/mL; MIC (Escherichia coli [5]): 0.025 µg/mL; MIC (Providencia rettgeri): 0.1 µg/mL; MIC (Klebsiella pneumoniae): 0.05 µg/mL; MIC (Staphylococcus aureus [9]): 0.003 µg/mL; MIC (Enterococcus faecalis): 0.013 µg/mL; MIC (Enterobacter cloacae): 0.025 µg/mL; MIC (Pseudomonas aeruginosa): 0.8 µg/mL |
| CN[C@H](C)[C@H]1CCN(c2c(F)cc3c(=O)c(C(=O)O)cn(C4CC4)c3c2C(F)(F)F)C1 (mixture of isomers) |  |  | 130 | 4 |  |  | 2 | >100 | 0.025 | 0.013 | 0.8 | 0.4 | 0.013 | 0.8 | 0.8 | 0.3 | 0.013 | 0.1 | 0.4 | 3.1 |  |
| CNCC1CCN(c2c(F)c(N)c3c(=O)c(C(=O)O)cn(C4CC4)c3c2F)C1 (stereo unspecified) |  |  | 7.8 | 8 |  |  | 1 | >100 | 0.013 (≈ 0.0331 µM) | 0.003 (≈ 0.00765 µM) |  | 0.025 (≈ 0.0637 µM) | 0.003 (≈ 0.00765 µM) | 0.2 (≈ 0.51 µM) | 0.05 (≈ 0.127 µM) |  | 0.006 (≈ 0.0153 µM) | 0.025 (≈ 0.0637 µM) | 0.05 (≈ 0.127 µM) | 0.4 (≈ 1.02 µM) |  |
| COc1c(N2CCC(N)C2)c(F)cc2c(=O)c(C(=O)O)cn(C3CC3)c12 (stereo unspecified) |  |  | 45 | 3 |  |  | 0.4 | >100 | 0.05 (≈ 0.138 µM) | 0.025 (≈ 0.0692 µM) | 10 | 0.025 (≈ 0.0692 µM) | 0.025 (≈ 0.0692 µM) | 0.1 (≈ 0.277 µM) | 0.05 (≈ 0.138 µM) | 3 | 0.013 (≈ 0.036 µM) | 0.05 (≈ 0.138 µM) | 0.025 (≈ 0.0692 µM) | 0.2 (≈ 0.553 µM) |  |
| CCn1cc(C(=O)O)c(=O)c2cc(F)c(N3CCC(C(C)N)C3)c(OC)c21 (racemic) |  |  | 19 | 9 |  |  | 3 |  | 0.006 (≈ 0.0159 µM) | 0.003 (≈ 0.00795 µM) | 3 | 0.05 (≈ 0.132 µM) | 0.003 (≈ 0.00795 µM) | 0.1 (≈ 0.265 µM) | 0.1 (≈ 0.265 µM) | 0.2 | 0.003 (≈ 0.00795 µM) | 0.006 (≈ 0.0159 µM) | 0.1 (≈ 0.265 µM) | 0.8 (≈ 2.12 µM) |  |
| CCN[C@@H](C)[C@@H]1CCN(c2nc3c(cc2F)c(=O)c(C(=O)O)cn3C2CC2)C1 (racemic) | 0.05 (≈ 0.129 µM) | 2 | 130 | 2 | 0.025 (≈ 0.0644 µM) | 2 | 1 | <30 | 0.1 (≈ 0.257 µM) |  |  | 0.1 (≈ 0.257 µM) |  | 0.8 (≈ 2.06 µM) | 0.2 (≈ 0.515 µM) |  |  |  | 0.1 (≈ 0.257 µM) | 1.6 (≈ 4.12 µM) | MIC (Staphylococcus aureus [9]): 0.025 µg/mL (≈ 0.0644 µM); MIC (Enterococcus faecalis): 0.05 µg/mL (≈ 0.129 µM) |
| C[C@@H](N)[C@@H]1CCN(c2c(F)c(N)c3c(=O)c(C(=O)O)cn(C4CC4)c3c2F)C1 |  |  | <7.8 |  |  |  | 0.7 |  | 0.003 (≈ 0.00765 µM) | 0.006 (≈ 0.0153 µM) | 2 | 0.025 (≈ 0.0637 µM) | 0.006 (≈ 0.0153 µM) | 0.05 (≈ 0.127 µM) | 0.025 (≈ 0.0637 µM) | 0.2 | 0.003 (≈ 0.00765 µM) | 0.006 (≈ 0.0153 µM) | 0.025 (≈ 0.0637 µM) | 0.4 (≈ 1.02 µM) | PD50 (Escherichia coli [6]): 4 mg/kg |
| CC(N)C1CCN(c2c(F)cc3c(=O)c(C(=O)O)cn(C4CC4)c3c2C(F)(F)F)C1 (racemic) | 0.006 (≈ 0.014 µM) | 0.7 | 19 |  | 0.006 (≈ 0.014 µM) | 0.3 |  | >100 |  |  |  |  |  |  |  |  |  |  |  |  | MIC (Staphylococcus aureus [1]): 0.013 µg/mL (≈ 0.0304 µM); MIC (Escherichia coli [5]): 0.2 µg/mL (≈ 0.468 µM); MIC (Providencia rettgeri): 0.4 µg/mL (≈ 0.936 µM); MIC (Klebsiella pneumoniae): 0.2 µg/mL (≈ 0.468 µM); MIC (Staphylococcus aureus [9]): 0.006 µg/mL (≈ 0.014 µM); MIC (Enterococcus faecalis): 0.025 µg/mL (≈ 0.0585 µM); MIC (Enterobacter cloacae): 0.2 µg/mL (≈ 0.468 µM); MIC (Pseudomonas aeruginosa): 1.6 µg/mL (≈ 3.74 µM) |
| CNC(C)C1CCN(c2cc3c(c(N)c2F)c(=O)c(C(=O)O)cn3C2CC2)C1 (racemic) |  |  | 290 |  |  |  |  | >100 | 0.05 (≈ 0.129 µM) | 0.025 (≈ 0.0644 µM) | 8 | 0.1 (≈ 0.257 µM) | 0.013 (≈ 0.0335 µM) | 0.4 (≈ 1.03 µM) | 0.2 (≈ 0.515 µM) | 1 | 0.006 (≈ 0.0154 µM) | 0.025 (≈ 0.0644 µM) | 0.1 (≈ 0.257 µM) | 1.6 (≈ 4.12 µM) |  |
